Shown are actives, neighbours in structure and some others; about 2% of the full set was active somewhere.
FLuc inh counter – Photinus pyralis luciferase inhibition counter-screen. 1.5% of 200,000 active. ATPLite firefly luciferase biochemical luminescence, 10 min. AID 1006. inhibition, % at 10 µM. P08659;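 active means inhibition above about 50% when tested at 10 µM, limit read from the data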
Target sequence (P08659 whole entry, looked up): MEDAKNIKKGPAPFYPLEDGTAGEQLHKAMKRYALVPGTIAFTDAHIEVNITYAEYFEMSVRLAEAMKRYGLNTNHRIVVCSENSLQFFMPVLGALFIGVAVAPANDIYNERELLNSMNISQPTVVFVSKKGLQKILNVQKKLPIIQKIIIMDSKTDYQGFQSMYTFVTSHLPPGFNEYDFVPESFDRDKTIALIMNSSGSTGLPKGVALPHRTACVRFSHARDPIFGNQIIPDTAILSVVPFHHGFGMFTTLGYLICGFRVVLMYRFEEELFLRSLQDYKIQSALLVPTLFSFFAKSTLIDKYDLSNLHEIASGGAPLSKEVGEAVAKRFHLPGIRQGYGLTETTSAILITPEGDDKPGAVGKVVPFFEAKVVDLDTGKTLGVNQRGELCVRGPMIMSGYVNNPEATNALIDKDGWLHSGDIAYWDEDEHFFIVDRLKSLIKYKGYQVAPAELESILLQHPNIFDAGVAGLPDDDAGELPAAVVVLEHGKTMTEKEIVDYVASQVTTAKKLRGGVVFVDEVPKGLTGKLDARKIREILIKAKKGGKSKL
FLuc stim CS – firefly luciferase counter-screen for stimulation assays; P08659; ATPlite luciferase biochemical, luminescence, 10 min; 0 = ATP-free wells, 1 = DMSO control; activation factor at 10 µM; 200,000 tested, under 10 active; AID 1027;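 active means luciferase activation factor, scaled between plate controls, of at least 2 with compound at 10 µM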
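Assay system – cell-free luciferase reagent · Medium – PBS-based ATP solution · Dosing – test compounds dosed from 2 mM stocks in 100% DMSO · Timing – 10 min, room temperature · Technique – light output (luminescence) · Measure – luminescence gain marking luciferase activators · Controls – No-ATP low control, compound-free enzyme-plus-ATP high control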
PPC-1+TRAIL kill – PPC-1 cancer cell killing with TRAIL present; PPC-1 cells + TRAIL, ATPLite viability luminescence; 0.41% of 220,000 active; AID 1443; cell killing (% activity), % at 4 µM or 5 µM;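 active means cell killing above 50% in the first pass at 4 µM, then a duplicate retest at 5 µM averaging 50% or more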
C8 TRAIL sens – caspase-8 TRAIL sensitization. NB7+C8 cells + TRAIL, ATPlite viability luminescence. inhibition (viability loss, TRAIL sensitization), % at 10 µM. 1% of 360,000 active. AID 624354;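 active means compounds causing at least 50% loss of cell viability in the single-dose screen, relative to plate controls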
HSP90 inh – blocks HSP90-mediated luciferase refolding in reticulocyte lysate. AID 1789. inhibition, % at 5.6 µM. 0.91% of 290,000 active. Rabbit reticulocyte lysate, luciferase refolding luminescence, 3 h;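 active means inhibition above the screen-wide mean plus 3 SD, computed separately per campaign, cut at about 16% in these data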;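 further: inhibitors lower the luminescence because luciferase stays unfolded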
Hits are given with their value; 0 = inactive; - = not tested or not shown.

SMILES	FLuc inh counter	FLuc stim CS	PPC-1+TRAIL kill	C8 TRAIL sens	HSP90 inh
Cc1cc(/C=C(\C#N)C(=O)Nc2ccccc2)c(C)n1-c1cccnc1	51	0	0	0	0
CCCCNC(=O)C1Cc2cc(S(=O)(=O)N3CCCC3)ccc2N1C(C)=O (centres undefined)	-	-	-	0	0
O=C(N/N=C/c1ccc(OC(=O)c2ccco2)cc1)c1ccccn1	52	0	0	0	0
N/C(=N\OC(=O)c1cccc2ccccc12)c1cccc([N+](=O)[O-])c1	0	0	0	0	0
Cc1cc(N)n2nc(-c3ccccc3)cc2n1	91	0	68	77	0
O=C1NC[C@@H](CCCCN2CCN(CCc3ccc(O)cc3)C(=O)C2=O)N(CCc2ccc(O)cc2)C1=O	-	-	-	0	-
CCOC(=O)c1ccc(N/C=C/C(=O)c2ccco2)cc1	62	0	0	51	0
Cc1n[nH]c(=O)c2c(NC(=O)CSc3ccc(Br)cc3)oc(C)c12	-	-	-	0	-
Cc1nc2nc(-c3ccc(F)cc3)cn2nc1C	-	-	-	0	0
O=C(N/N=C/c1ccc[nH]1)c1ccc(Cl)cc1	57	0	0	0	0
CCN=C1NN=C(c2cc(C)n(CCc3ccccc3)c2C)CS1	0	0	0	0	0
Cc1ccc(/C(O)=C2/C(=O)C(=O)N(Cc3cccnc3)C2c2ccccn2)cc1 (centres undefined)	0	0	0	0	0
N/C(Cc1ccc(Cl)cc1)=N\OC(=O)c1ccc2ccccc2c1	0	0	0	95	0
O=C(c1ccccc1)c1cnc(Nc2ccccc2Cl)s1	62	0	0	0	0
C=C1/C=C(\C)C(C)(O)CC(O)CC(=O)C(O)C(O)C(C)CC(C)OC(=O)/C(C)=C/CC/C=C/C(OC)C(O)CC(C)C1 (centres undefined)	-	-	-	0	-
Cc1nc(-c2ccc(NC(=O)c3ccccc3C)cc2)cs1	61.5	0	0	0	0
Cc1cc(O)c2c(c1O)C(=O)[C@]13C(=C2O)C(=O)[C@@H]2[C@@H](O)[C@H]1[C@@H]1[C@H](O)[C@H]3C(=O)C3=C(O)c4c(O)cc(C)c(O)c4C(=O)[C@]312	-	-	-	48.1	-
COc1cccc(-c2csc(N3CCN(C(=S)Nc4ccccc4C)CC3)n2)c1	0	0	0	0	0
CCOc1cccc2cc(-c3nnc(NCc4ccco4)s3)c(=O)oc12	0	0	0	55	0
O=C(NCc1cccnc1)/C(=C\c1ccc(-c2ccc(Cl)c(Cl)c2)o1)S(=O)(=O)c1ccccc1	0	0	0	93	0
CN(C)c1ccc(C=c2c3ccccc3n3c2cc(-c2ccc(Cl)cc2)[n+]3C)cc1	-	-	-	0	-
Cn1c(=S)[nH]c2sc3c(c2c1=O)CCC(C(C)(C)C)C3 (centres undefined)	-	-	-	53	0
Cc1ccc(NC2=C/C(=N/S(=O)(=O)c3cccs3)c3ccccc3C2=O)cc1C	0	0	0	0	0
Cc1ccc(C(=O)Nc2ncc(Cc3ccc(F)cc3)s2)o1	62.0	0	0	0	0
COc1ccc(NC(=O)CSc2nnnn2Cc2ccccc2)cc1	0	0	0	0	0
SMILES	FLuc inh counter	FLuc stim CS	PPC-1+TRAIL kill	C8 TRAIL sens	HSP90 inh
Cn1c(=O)c2sccc2n2c(CCCC(=O)Nc3ccc(F)cc3F)nnc12	-	-	-	0	0
Cc1ccc(C(=O)Nc2ncc(Cc3ccccc3)s2)o1	80	0	0	57	0
O=[N+]([O-])c1ccc(CSC2=NCCS2)cc1	-	-	-	0	0
Cc1ccc(N=Cc2c(C)[nH]n(-c3nc4ccccc4[nH]3)c2=O)cc1	79	0	79	89	0
O=C(COc1ncnc2cc(Cl)ccc12)c1ccccc1	-	-	0	0	0
S=C(c1ccc(-c2ccc(Cl)cc2)o1)N1CCCCC1	71.3	0	0	0	0
CNC(=S)Nc1ccc(-c2nc3ccc(C)cc3s2)cc1	0	0	0	0	0
COC(=O)C1(C(=O)OC)C[C@H](/C=C/c2ccccc2)N(Cc2ccccc2OC)[C@@H]1c1ccccc1	-	-	-	0	-
COc1ccc(CNC(=O)CN(Cc2ccco2)C(=O)CNS(=O)(=O)c2ccc(F)cc2)cc1	-	-	-	0	0
CC(=O)Oc1ccc(-c2nc(-c3cccnc3)no2)cc1	60	0	0	0	0
O=c1[nH]c(N/N=C\c2ccc3c(c2)OCO3)nc2ccccc12	76	0	0	52	0
CC(=O)Nc1ccc(NC(=O)C2CC(=O)N(C(C)C)C2)cc1 (centres undefined)	-	-	-	0	0
CSCCC(c1nnnn1C1CCCCC1)N1CCN(C/C=C/c2ccccc2)CC1 (centres undefined)	-	-	-	0	-
O=C1C(Cl)=C(NCCCN2CCOCC2)C(=O)c2ccccc21	-	-	-	83	-
CSc1n[nH]c(NCc2ccc(C)cc2)n1	60	0	0	0	0
Cc1ccc(S(=O)(=O)O/N=C2/CCCc3occc32)cc1	0	0	0	0	0
O=C(Nc1ccc(F)c(F)c1)c1ccc2c(c1)OCO2	0	0	0	0	0

Screening data deposited in PubChem by several laboratories.
